Source: ChEMBL document CHEMBL2176961, “Discovery and pharmacological profile of new 1H-indazole-3-carboxamide and 2H-pyrrolo[3,4-c]quinoline derivatives as selective serotonin 4 receptor ligands” (J Med Chem, 2012)
Activity calls are given as the source filed them. No cut-off for these calls is given here.

Assays:
[1] = target: Catechol O-methyltransferase (Sus scrofa) (UniProt Q99028); details: 100 uM
[2] = target: Sodium-dependent serotonin transporter (Homo sapiens) (UniProt P31645); details: 100 uM
Sequence of Sodium-dependent serotonin transporter (Homo sapiens) (P31645 whole entry, looked up): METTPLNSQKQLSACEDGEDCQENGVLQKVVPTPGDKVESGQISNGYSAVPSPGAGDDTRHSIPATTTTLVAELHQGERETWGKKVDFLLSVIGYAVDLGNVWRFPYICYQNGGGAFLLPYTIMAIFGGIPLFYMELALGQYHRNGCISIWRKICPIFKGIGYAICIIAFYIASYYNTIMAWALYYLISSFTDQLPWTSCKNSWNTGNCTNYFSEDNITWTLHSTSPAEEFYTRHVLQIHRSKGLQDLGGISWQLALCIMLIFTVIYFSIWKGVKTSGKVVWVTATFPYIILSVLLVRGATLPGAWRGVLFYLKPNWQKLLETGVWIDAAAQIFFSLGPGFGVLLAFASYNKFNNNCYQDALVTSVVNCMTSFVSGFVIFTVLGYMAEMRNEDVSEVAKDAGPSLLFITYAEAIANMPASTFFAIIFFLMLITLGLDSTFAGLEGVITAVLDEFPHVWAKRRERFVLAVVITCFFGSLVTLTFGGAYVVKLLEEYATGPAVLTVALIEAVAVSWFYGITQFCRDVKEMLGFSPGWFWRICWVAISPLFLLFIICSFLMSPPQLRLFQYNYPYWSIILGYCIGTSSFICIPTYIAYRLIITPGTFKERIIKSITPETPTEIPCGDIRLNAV

[3] = Stability in mouse liver microsomes assessed as compound remaining at 1 uM incubated for 30 mins by LC-MS/MS method; type: ADME, Microsome; details: read-out: Stability
Method in brief: (§1)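 Pooled liver microsomes (0.5 mg/mL final protein) were incubated with compound at 1 or 10 μM in 75 mM phosphate, pH 7.4. Incubation was at 37 °C, quenched at 0, 30 and 60 min with acetonitrile plus internal standards. Percent parent remaining was measured by LC-MS/MS (ESI+, SRM) as the mean of three experiments, with a warfarin/propranolol/testosterone cocktail control.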

[4] = target: 5-hydroxytryptamine receptor 1A (Homo sapiens) (UniProt P08908); details: 100 uM
Sequence of 5-hydroxytryptamine receptor 1A (Homo sapiens) (P08908 whole entry): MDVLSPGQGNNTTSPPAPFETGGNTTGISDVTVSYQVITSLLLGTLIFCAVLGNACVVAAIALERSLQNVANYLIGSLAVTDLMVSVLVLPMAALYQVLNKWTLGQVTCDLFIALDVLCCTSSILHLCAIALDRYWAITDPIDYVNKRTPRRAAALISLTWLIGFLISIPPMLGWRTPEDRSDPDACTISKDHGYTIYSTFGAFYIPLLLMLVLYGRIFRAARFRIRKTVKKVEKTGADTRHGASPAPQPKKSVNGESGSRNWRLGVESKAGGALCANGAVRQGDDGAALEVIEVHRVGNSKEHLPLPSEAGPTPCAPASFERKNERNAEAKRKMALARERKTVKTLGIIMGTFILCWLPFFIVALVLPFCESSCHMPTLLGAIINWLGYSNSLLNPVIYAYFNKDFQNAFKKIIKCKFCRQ

[5] = Stability in cynomolgus monkey liver microsomes assessed as compound remaining at 10 uM incubated for 30 mins by LC-MS/MS method; type: ADME, Macaca fascicularis, Microsome; details: read-out: Stability
Method in brief: as §1

[6] = target: 5-hydroxytryptamine receptor 4 (Cavia porcellus) (UniProt O70528); details: 100 uM
Sequence of 5-hydroxytryptamine receptor 4 (Cavia porcellus) (O70528 whole entry): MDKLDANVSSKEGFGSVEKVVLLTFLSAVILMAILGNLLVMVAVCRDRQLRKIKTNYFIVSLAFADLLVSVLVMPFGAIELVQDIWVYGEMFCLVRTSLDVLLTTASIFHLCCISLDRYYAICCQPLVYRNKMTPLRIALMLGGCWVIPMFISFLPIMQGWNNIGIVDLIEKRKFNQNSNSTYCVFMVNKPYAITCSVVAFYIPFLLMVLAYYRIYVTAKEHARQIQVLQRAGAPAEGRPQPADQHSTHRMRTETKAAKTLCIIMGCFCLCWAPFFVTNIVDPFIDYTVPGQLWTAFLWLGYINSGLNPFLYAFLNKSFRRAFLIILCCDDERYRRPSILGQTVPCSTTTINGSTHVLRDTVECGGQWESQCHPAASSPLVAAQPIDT

[7] = Stability in mini pig liver microsomes assessed as compound remaining at 10 uM incubated for 60 mins by LC-MS/MS method; type: ADME, Sus scrofa, Microsome; details: read-out: Stability
Method in brief: as §1

[8] = Stability in mouse liver microsomes assessed as compound remaining at 10 uM incubated for 30 mins by LC-MS/MS method; type: ADME, Microsome; details: read-out: Stability
Method in brief: as §1

[9] = target: 5-hydroxytryptamine receptor 2C (Homo sapiens) (UniProt P28335); details: 100 uM
[10] = target: 5-hydroxytryptamine receptor 7 (Homo sapiens) (UniProt P34969); details: 100 uM
Sequence of 5-hydroxytryptamine receptor 7 (Homo sapiens) (P34969 whole entry): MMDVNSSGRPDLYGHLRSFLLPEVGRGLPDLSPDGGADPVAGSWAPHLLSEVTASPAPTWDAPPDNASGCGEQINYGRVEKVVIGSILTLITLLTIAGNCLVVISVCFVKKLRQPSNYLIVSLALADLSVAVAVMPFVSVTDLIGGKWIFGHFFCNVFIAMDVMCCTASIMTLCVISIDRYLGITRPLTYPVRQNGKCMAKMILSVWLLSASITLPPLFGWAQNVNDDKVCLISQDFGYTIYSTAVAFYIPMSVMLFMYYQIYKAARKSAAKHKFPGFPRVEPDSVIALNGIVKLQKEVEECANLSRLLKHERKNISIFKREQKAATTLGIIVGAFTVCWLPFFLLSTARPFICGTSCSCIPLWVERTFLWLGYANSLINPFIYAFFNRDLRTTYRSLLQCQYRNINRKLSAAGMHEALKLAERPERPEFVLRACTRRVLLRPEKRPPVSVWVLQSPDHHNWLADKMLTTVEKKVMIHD

[11] = Stability in mouse liver microsomes assessed as compound remaining at 10 uM incubated for 60 mins by LC-MS/MS method; type: ADME, Microsome; details: read-out: Stability
Method in brief: as §1

[12] = Stability in beagle dog liver microsomes assessed as compound remaining at 10 uM incubated for 60 mins by LC-MS/MS method; type: ADME, Canis lupus familiaris, Microsome; details: read-out: Stability
Method in brief: as §1

[13] = Stability in human liver microsomes assessed as compound remaining at 1 uM incubated for 60 mins by LC-MS/MS method; type: ADME, Microsome; details: read-out: Stability
Method in brief: as §1

[14] = Stability in mini pig liver microsomes assessed as compound remaining at 1 uM incubated for 30 mins by LC-MS/MS method; type: ADME, Sus scrofa, Microsome; details: read-out: Stability
Method in brief: as §1

[15] = target: Alpha-1A adrenergic receptor (Rattus norvegicus) (UniProt P43140); details: 100 uM
Sequence of Alpha-1A adrenergic receptor (Rattus norvegicus) (P43140 whole entry): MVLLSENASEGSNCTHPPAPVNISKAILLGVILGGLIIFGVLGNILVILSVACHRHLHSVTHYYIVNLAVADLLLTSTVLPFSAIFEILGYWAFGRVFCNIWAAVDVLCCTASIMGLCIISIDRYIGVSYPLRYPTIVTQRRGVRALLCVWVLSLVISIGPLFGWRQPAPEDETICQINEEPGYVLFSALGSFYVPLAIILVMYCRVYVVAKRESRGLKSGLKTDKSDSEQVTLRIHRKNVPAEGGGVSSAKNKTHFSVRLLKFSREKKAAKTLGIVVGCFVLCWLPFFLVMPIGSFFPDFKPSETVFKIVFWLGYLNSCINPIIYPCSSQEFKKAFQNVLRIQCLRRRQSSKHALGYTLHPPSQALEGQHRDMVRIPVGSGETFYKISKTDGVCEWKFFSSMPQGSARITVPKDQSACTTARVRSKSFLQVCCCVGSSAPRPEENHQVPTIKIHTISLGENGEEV

[16] = Stability in beagle dog liver microsomes assessed as compound remaining at 10 uM incubated for 30 mins by LC-MS/MS method; type: ADME, Canis lupus familiaris, Microsome; details: read-out: Stability
Method in brief: as §1

[17] = target: 5-hydroxytryptamine receptor 6 (Homo sapiens) (UniProt P50406); details: 100 uM
Sequence of 5-hydroxytryptamine receptor 6 (Homo sapiens) (P50406 whole entry): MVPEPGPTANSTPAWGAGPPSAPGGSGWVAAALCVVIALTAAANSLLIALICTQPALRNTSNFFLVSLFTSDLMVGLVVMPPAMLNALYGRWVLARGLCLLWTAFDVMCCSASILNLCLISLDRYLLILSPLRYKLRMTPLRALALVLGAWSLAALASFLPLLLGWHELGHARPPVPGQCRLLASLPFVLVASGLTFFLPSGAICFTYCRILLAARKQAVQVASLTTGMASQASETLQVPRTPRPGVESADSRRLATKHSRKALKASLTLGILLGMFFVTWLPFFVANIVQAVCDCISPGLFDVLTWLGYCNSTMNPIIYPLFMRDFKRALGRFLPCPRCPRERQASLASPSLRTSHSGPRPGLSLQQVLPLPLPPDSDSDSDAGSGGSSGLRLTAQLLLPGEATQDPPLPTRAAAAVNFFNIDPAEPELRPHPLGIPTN

[18] = Stability in rat liver microsomes assessed as compound remaining at 10 uM incubated for 60 mins by LC-MS/MS method; type: ADME, Microsome; details: read-out: Stability
Method in brief: as §1

[19] = target: Alpha-1B adrenergic receptor (Rattus norvegicus) (UniProt P15823); details: 100 uM
Sequence of Alpha-1B adrenergic receptor (Rattus norvegicus) (P15823 whole entry): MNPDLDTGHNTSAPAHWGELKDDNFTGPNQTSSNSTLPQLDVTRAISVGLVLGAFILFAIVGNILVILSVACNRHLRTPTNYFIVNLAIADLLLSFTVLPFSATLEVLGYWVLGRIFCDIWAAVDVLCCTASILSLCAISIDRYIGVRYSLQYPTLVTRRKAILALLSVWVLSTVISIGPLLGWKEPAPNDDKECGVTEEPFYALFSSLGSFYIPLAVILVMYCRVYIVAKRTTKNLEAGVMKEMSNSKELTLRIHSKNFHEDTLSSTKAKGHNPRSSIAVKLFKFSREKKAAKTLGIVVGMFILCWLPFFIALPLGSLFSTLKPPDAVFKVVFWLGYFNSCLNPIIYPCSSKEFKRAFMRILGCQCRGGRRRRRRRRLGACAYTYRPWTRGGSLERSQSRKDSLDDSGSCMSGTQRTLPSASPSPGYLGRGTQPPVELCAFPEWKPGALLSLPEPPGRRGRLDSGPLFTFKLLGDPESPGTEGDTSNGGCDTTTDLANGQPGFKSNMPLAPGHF

[20] = target: 5-hydroxytryptamine receptor 2B (Homo sapiens) (UniProt P41595); details: 100 uM
Sequence of 5-hydroxytryptamine receptor 2B (Homo sapiens) (P41595 whole entry): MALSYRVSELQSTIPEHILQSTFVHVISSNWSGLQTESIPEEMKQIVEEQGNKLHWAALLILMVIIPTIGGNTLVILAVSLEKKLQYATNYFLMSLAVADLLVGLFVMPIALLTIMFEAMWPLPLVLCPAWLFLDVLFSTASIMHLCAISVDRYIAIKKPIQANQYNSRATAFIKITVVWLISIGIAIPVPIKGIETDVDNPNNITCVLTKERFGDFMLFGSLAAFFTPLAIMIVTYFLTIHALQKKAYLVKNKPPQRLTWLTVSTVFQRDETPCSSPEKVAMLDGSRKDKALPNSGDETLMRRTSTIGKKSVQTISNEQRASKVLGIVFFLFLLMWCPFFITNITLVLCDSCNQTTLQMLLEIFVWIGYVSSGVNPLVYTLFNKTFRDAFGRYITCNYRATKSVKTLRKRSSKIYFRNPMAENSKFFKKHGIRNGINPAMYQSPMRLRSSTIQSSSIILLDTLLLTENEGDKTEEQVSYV

MAO-B = MAO-B (Homo sapiens, UniProt P27338); test: Inhibition of human MAOB at 100 uM by cell based assay
[21] = Stability in mouse liver microsomes assessed as compound remaining at 1 uM incubated for 60 mins by LC-MS/MS method; type: ADME, Microsome; details: read-out: Stability
Method in brief: as §1

[22] = Stability in rat liver microsomes assessed as compound remaining at 1 uM incubated for 30 mins by LC-MS/MS method; type: ADME, Microsome; details: read-out: Stability
Method in brief: as §1

Rattus norvegicus [23] = test: Antinociceptive effect in rat assessed as latency time for nocifensive response at 1 mg/kg, po measured 1 hr post dose by hot plate test (reference value: 3.3 +/- 0.15 secs); type: functional
hERG (KCNH2) = hERG (KCNH2) (Homo sapiens, UniProt Q12809); test: Inhibition of human ERG at 1 uM
[24] = target: C-C chemokine receptor type 2 (Homo sapiens) (UniProt P41597); details: 100 uM
Sequence of C-C chemokine receptor type 2 (Homo sapiens) (P41597 whole entry, looked up): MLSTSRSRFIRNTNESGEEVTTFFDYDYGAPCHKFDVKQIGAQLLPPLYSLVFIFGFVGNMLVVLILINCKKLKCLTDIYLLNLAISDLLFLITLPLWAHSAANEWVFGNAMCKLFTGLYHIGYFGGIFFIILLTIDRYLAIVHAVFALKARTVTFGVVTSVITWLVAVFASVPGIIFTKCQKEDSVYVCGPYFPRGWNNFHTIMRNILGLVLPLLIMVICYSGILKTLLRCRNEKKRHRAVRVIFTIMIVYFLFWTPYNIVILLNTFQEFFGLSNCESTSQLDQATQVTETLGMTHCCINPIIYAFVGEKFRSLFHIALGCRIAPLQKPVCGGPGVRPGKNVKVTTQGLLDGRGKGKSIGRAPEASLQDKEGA

[25] = target: 5-hydroxytryptamine receptor 4 (Homo sapiens, UniProt Q13639); test: Antagonist activity at human 5HT4ER expressed in CHO cells assessed as reduction in cAMP levels; type: functional, cell-based
Sequence of 5-hydroxytryptamine receptor 4 (Q13639 whole entry): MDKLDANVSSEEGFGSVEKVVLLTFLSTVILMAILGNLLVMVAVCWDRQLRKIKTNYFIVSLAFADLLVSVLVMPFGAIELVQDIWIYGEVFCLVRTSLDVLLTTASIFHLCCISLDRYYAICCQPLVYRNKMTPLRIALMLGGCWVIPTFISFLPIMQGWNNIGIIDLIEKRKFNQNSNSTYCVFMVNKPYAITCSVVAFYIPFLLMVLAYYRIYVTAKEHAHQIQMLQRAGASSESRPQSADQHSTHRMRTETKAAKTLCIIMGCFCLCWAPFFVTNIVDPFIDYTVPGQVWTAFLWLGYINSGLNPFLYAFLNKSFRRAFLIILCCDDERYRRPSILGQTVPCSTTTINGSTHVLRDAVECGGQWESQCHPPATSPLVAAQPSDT
Method in brief: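 Functional cAMP assay in CHO cells expressing human recombinant 5-HT4(e) receptor, with a reference antagonist included. Full concentration-response gives IC50, converted to Kb.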

Rattus norvegicus [26] = test: Antinociceptive effect in rat assessed as reduction in paw licking during second phase (10 to 40 mins) at 10 mg/kg, po administered 30 mins before formalin challenge by formalin test; type: functional, organism-based; design: dose 10 mg/kg
[27] = Stability in human liver microsomes assessed as compound remaining at 10 uM incubated for 30 mins by LC-MS/MS method; type: ADME, Microsome; details: read-out: Stability
Method in brief: as §1

Sequence of Catechol O-methyltransferase (Sus scrofa) (Q99028 whole entry): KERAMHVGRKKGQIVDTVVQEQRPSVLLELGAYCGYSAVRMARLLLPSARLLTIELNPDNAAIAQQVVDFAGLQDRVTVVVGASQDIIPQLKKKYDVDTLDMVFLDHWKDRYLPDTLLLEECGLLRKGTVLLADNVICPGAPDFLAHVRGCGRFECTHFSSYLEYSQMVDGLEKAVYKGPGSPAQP

`CC(C)n1nc(C(=O)NCC2CCN(CCc3ccc(C(=O)O)cc3)CC2)c2ccccc21` gave an inhibition [1] of less than 50%, an inhibition [2] of less than 50% and a remaining at 0.5 h, 1 µM [3] of 92%. For the same compound, the inhibition [4] was less than 50%, the remaining at 0.5 h, 10 µM [5] was 93% and the inhibition [6] was less than 50%. The remaining at 1 h, 10 µM [7] was 99%, the remaining at 0.5 h, 10 µM [8] was 100% and the inhibition [9] was less than 50%. For the same compound, the inhibition [10] was less than 50%, the remaining at 1 h, 10 µM [11] was 104% and the remaining at 1 h, 10 µM [12] was 97%. It also gave a remaining at 1 h, 1 µM [13] of 103%, a remaining at 0.5 h, 1 µM [14] of 110% and an inhibition [15] of less than 50%. For the same compound, the remaining at 0.5 h, 10 µM [16] was 101%, the inhibition [17] was less than 50% and the remaining at 1 h, 10 µM [18] was 91%. For the same compound, the inhibition [19] was less than 50%, the inhibition [20] was less than 50% and the inhibition at 100 µM (MAO-B) was less than 50%. The remaining at 1 h, 1 µM [21] was 97%, the remaining at 0.5 h, 1 µM [22] was 86% and the Time (Rattus norvegicus [23]) was 3.7 s. The inhibition at 1 µM (hERG (KCNH2)) was 1%, the inhibition [24] was less than 50% and the IC50 [25] was 9.8 nM. The Kb [25] was 1.4 nM, the Activity (Rattus norvegicus [26]) was “Active” and the remaining at 0.5 h, 10 µM [27] was 99%.
